# Experimental data: ChEMBL document CHEMBL4622853, “Design and synthesis of novel pyrrolo[2,3-b]pyridine derivatives targeting V600EBRAF” (Bioorg Med Chem, 2020)
# Key:
# [1] = test system: Serine/threonine-protein kinase B-raf (Homo sapiens), P15056 [V600E]; test: Inhibition of human BRAF V600E mutant at 10 uM by ELISA
# [2] = molecular target: T1, Serine/threonine-protein kinase B-raf (Homo sapiens, UniProt P15056); test: Inhibition of human wild type BRAF at 10 uM by ELISA
# Procedure, shortened: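 Wild-type BRAF kinase inhibition run in the same manner as the V600E-B-RAF ELISA, reported as percent inhibition at 10 µM.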
# HL-60(TB) [3] = test: Cytotoxicity against human HL-60(TB) cells assessed as reduction in cell viability at 10 uM after 48 hrs by SRB assay relative to control; type: functional; settings: HL-60, 48 h
# LOX IMVI = test: Cytotoxicity against human LOXIMVI cells assessed as reduction in cell viability after 48 hrs by SRB assay; type: functional, cell-based
# Procedure, shortened: (§1)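 Cell lines from the NCI sixty human cancer cell line panel. IC50 taken as the concentration that reduces cellular growth to 50% of untreated cells.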
# Malme-3M = test: Cytotoxicity against human MALME-3M cells assessed as reduction in cell viability after 48 hrs by SRB assay; type: functional, cell-based; procedure, shortened: as §1
# M14 [4] = test: Cytotoxicity against human M14 cells assessed as reduction in cell viability after 48 hrs by SRB assay; type: functional, cell-based; settings: M14, 48 h; procedure, shortened: as §1
# K562 [5] = test: Cytotoxicity against human K562 cells assessed as reduction in cell viability at 10 uM after 48 hrs by SRB assay relative to control; type: functional; settings: K562, 48 h
# NCI-H522 = test: Cytotoxicity against human NCI-H522 cells assessed as reduction in cell viability after 48 hrs by SRB assay; type: functional, cell-based; settings: NCI-H522, 48 h; procedure, shortened: as §1
# NCI-H460 = test: Cytotoxicity against human NCI-H460 cells assessed as reduction in cell viability after 48 hrs by SRB assay; type: functional, cell-based; settings: NCI-H460, 48 h; procedure, shortened: as §1
# SK-MEL-2 [6] = test: Cytotoxicity against human SK-MEL-2 cells assessed as reduction in cell viability after 48 hrs by SRB assay; type: functional, cell-based; settings: SK-MEL-2, 48 h; procedure, shortened: as §1
# IGROV-1 [7] = test: Cytotoxicity against human IGROV1 cells assessed as reduction in cell viability after 48 hrs by SRB assay; type: functional, cell-based; settings: IGROV-1, 48 h; procedure, shortened: as §1
# DU-145 = test: Cytotoxicity against human DU145 cells assessed as reduction in cell viability after 48 hrs by SRB assay; type: functional, cell-based; settings: DU-145, 48 h; procedure, shortened: as §1
# CAKI-1 [8] = test: Cytotoxicity against human Caki1 cells assessed as reduction in cell viability after 48 hrs by SRB assay; type: functional, cell-based; settings: CAKI-1, 48 h; procedure, shortened: as §1
# ACHN [9] = test: Cytotoxicity against human ACHN cells assessed as reduction in cell viability after 48 hrs by SRB assay; type: functional, cell-based; procedure, shortened: as §1
# MDA-MB-231 = test: Cytotoxicity against human MDA-MB-231 cells assessed as reduction in cell viability after 48 hrs by SRB assay; type: functional, cell-based; settings: MDA-MB-231, 48 h; procedure, shortened: as §1
# HCT-116 = test: Cytotoxicity against human HCT116 cells assessed as reduction in cell viability after 48 hrs by SRB assay; type: functional, cell-based; settings: HCT-116, 48 h; procedure, shortened: as §1
# [10] = molecular target: Serine/threonine-protein kinase B-raf (Homo sapiens, UniProt P15056, V600E); test: Inhibition of human BRAF V600E mutant by ELISA
# HL-60(TB) [11] = test: Cytotoxicity against human HL-60(TB) cells assessed as reduction in cell viability after 48 hrs by SRB assay; type: functional, cell-based; settings: HL-60, 48 h
# Procedure, shortened: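 Tested within the NCI sixty human cancer cell line panel. IC50 is the concentration that reduces cellular growth to 50% of untreated cells after treatment.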
# A498 = test: Cytotoxicity against human A498 cells assessed as reduction in cell viability after 48 hrs by SRB assay; type: functional, cell-based; settings: A498, 48 h; procedure, shortened: as §1
# Hs-578T = test: Cytotoxicity against human Hs 578T cells assessed as reduction in cell viability after 48 hrs by SRB assay; type: functional, cell-based; procedure, shortened: as §1
# SK-OV-3 [12] = test: Cytotoxicity against human SKOV3 cells assessed as reduction in cell viability after 48 hrs by SRB assay; type: functional, cell-based; settings: SK-OV-3, 48 h; procedure, shortened: as §1
# K562 [13] = test: Cytotoxicity against human K562 cells assessed as reduction in cell viability after 48 hrs by SRB assay; type: functional, cell-based; settings: K562, 48 h; procedure, shortened: as §1
# CAKI-1 [14] = test: Cytotoxicity against human Caki1 cells assessed as reduction in cell viability at 10 uM after 48 hrs by SRB assay relative to control; type: functional; settings: CAKI-1, 48 h
# ACHN [15] = test: Cytotoxicity against human ACHN cells assessed as reduction in cell viability at 10 uM after 48 hrs by SRB assay relative to control; type: functional
# SK-MEL-2 [16] = test: Cytotoxicity against human SK-MEL-2 cells assessed as reduction in cell viability at 10 uM after 48 hrs by SRB assay relative to control; type: functional; settings: SK-MEL-2, 48 h
# IGROV-1 [17] = test: Cytotoxicity against human IGROV1 cells assessed as reduction in cell viability at 10 uM after 48 hrs by SRB assay relative to control; type: functional; settings: IGROV-1, 48 h
# M14 [18] = test: Cytotoxicity against human M14 cells assessed as reduction in cell viability at 10 uM after 48 hrs by SRB assay relative to control; type: functional; settings: M14, 48 h
# SK-OV-3 [19] = test: Cytotoxicity against human SKOV3 cells assessed as reduction in cell viability at 10 uM after 48 hrs by SRB assay relative to control; type: functional; settings: SK-OV-3, 48 h
# [20] = molecular target: T1, Serine/threonine-protein kinase B-raf; test: Inhibition of BRAF (unknown origin)
# T1 sequence (P15056 whole entry): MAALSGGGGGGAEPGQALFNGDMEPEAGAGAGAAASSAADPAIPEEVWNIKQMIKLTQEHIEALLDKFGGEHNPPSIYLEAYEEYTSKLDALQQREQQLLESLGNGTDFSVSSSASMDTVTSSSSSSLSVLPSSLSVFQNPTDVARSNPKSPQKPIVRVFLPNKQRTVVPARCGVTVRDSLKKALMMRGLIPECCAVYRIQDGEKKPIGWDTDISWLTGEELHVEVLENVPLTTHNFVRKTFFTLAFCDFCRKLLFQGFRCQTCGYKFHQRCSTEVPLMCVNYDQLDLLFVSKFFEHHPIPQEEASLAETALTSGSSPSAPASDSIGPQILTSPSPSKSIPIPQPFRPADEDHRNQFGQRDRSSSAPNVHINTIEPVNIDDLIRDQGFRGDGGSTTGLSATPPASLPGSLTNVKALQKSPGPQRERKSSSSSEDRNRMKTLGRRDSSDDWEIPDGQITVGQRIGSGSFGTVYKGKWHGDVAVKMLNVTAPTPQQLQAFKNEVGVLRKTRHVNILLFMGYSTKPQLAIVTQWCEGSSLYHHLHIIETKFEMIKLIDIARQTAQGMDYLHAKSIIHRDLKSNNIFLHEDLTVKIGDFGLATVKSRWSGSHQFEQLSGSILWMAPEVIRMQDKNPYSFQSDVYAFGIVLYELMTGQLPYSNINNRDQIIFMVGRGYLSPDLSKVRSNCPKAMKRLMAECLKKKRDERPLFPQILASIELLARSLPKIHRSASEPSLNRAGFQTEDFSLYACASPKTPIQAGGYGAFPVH
# Sequence of Serine/threonine-protein kinase B-raf (Homo sapiens), P15056 [V600E] (P15056 whole entry V600E): as the sequence (P15056 whole entry) above, with V600E counted along it
# Sequence of Serine/threonine-protein kinase B-raf (Homo sapiens, UniProt P15056, V600E) (P15056 2-766 V600E limits assumed): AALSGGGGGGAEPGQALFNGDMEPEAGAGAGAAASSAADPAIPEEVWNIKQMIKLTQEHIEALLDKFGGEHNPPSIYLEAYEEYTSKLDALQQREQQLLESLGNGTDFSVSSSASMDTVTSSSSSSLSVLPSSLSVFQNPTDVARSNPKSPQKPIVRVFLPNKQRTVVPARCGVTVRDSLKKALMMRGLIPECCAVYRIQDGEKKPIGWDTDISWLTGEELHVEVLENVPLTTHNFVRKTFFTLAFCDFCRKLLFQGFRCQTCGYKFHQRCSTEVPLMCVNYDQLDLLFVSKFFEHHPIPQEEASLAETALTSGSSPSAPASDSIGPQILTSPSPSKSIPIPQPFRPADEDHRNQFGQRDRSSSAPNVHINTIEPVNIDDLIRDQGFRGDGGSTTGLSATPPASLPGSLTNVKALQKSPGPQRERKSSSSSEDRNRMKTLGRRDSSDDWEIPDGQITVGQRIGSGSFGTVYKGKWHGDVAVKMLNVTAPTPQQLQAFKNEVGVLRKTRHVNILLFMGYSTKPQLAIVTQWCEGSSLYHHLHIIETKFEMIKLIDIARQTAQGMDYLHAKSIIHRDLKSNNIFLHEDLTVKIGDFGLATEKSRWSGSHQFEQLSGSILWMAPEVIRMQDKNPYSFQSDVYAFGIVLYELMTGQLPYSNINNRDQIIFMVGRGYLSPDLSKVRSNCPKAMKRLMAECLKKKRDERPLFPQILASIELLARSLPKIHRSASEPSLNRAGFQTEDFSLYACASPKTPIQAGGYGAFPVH
smiles,measurement,setting,value
Cc1ccc(C(=O)NCCNc2nccc(-n3ccc4cccnc43)n2)cc1,inhibition,[1],81.8%
same,inhibition,[2],53.8%
O=C(Nc1ccc(C(F)(F)F)cc1)Nc1ccc(F)c(C(=O)c2c[nH]c3ncccc23)c1F,inhibition at 10 µM,HL-60(TB) [3],67%
same,IC50,LOX IMVI,27 µM
same,IC50,Malme-3M,12.3 µM
same,IC50,M14 [4],24.3 µM
same,inhibition at 10 µM,K562 [5],83%
same,IC50,NCI-H522,29.1 µM
same,IC50,NCI-H460,26.4 µM
same,IC50,SK-MEL-2 [6],21.1 µM
same,IC50,IGROV-1 [7],9.66 µM
same,IC50,DU-145,27.6 µM
same,IC50,CAKI-1 [8],14 µM
same,IC50,ACHN [9],21.3 µM
same,IC50,MDA-MB-231,9.72 µM
same,inhibition,[1],98.7%
same,IC50,HCT-116,15.5 µM
same,IC50,[10],0.114 µM
same,IC50,HL-60(TB) [11],8.12 µM
same,IC50,A498,32.3 µM
same,IC50,Hs-578T,21.4 µM
same,IC50,SK-OV-3 [12],18.8 µM
same,IC50,K562 [13],25.3 µM
same,inhibition,[2],79.3%
O=C(NCCCNc1nccc(-n2ccc3cccnc32)n1)c1ccc(Cl)cc1,inhibition,[1],80.7%
same,inhibition,[2],72.1%
O=S(=O)(NCCNc1nccc(-n2ccc3cccnc32)n1)c1cccc(Br)c1,inhibition,[1],65.3%
same,inhibition,[2],55.2%
O=S(=O)(NCCCNc1nccc(-n2ccc3cccnc32)n1)c1ccc(F)cc1,inhibition,[1],95.2%
same,IC50,[10],0.88 µM
same,inhibition,[2],79.7%
O=S(=O)(NCCCNc1nccc(-n2ccc3cccnc32)n1)c1cccc(C(F)(F)F)c1,inhibition,[1],96.1%
same,IC50,[10],1.1 µM
same,inhibition,[2],86.3%
COc1ccc(NC(=O)Nc2ccc(F)c(C(=O)c3c[nH]c4ncccc34)c2F)cc1,inhibition,[1],81.3%
same,inhibition,[2],69.6%
O=C(Nc1ccc(Br)cc1)Nc1ccc(F)c(C(=O)c2c[nH]c3ncccc23)c1F,inhibition,[1],92%
same,inhibition,[2],80.1%
O=C(Nc1ccc(F)c(C(=O)c2c[nH]c3ncccc23)c1F)Nc1cccc2ccccc12,inhibition,[1],85.6%
same,inhibition,[2],68.9%
O=C(NCCCNc1nccc(-n2ccc3cccnc32)n1)c1ccccc1,inhibition,[1],69.4%
same,inhibition,[2],60.9%
O=C(NCCCNc1nccc(-n2ccc3cccnc32)n1)c1c(F)cccc1F,inhibition,[1],72.6%
same,inhibition,[2],67.2%
O=C(NCCNc1nccc(-n2ccc3cccnc32)n1)C1CCCCC1,inhibition,[1],73.7%
same,inhibition,[2],43.4%
O=S(=O)(NCCNc1nccc(-n2ccc3cccnc32)n1)c1ccccc1,inhibition,[1],66.5%
same,inhibition,[2],52.3%
Cc1ccc(C(=O)NCCCNc2nccc(-n3ccc4cccnc43)n2)cc1,inhibition,[1],61.6%
same,inhibition,[2],50%
Cc1ccc(S(=O)(=O)NCCNc2nccc(-n3ccc4cccnc43)n2)cc1,inhibition,[1],41.1%
same,inhibition,[2],26.3%
O=C(Nc1ccc(Br)cc1)Nc1ccc(F)c(C(=O)c2c[nH]c3ncc(Br)cc23)c1F,IC50,LOX IMVI,26.5 µM
same,IC50,Malme-3M,9.26 µM
same,IC50,M14 [4],7.92 µM
same,inhibition at 10 µM,K562 [5],65%
same,inhibition at 10 µM,CAKI-1 [14],90%
same,IC50,NCI-H522,9.01 µM
same,IC50,NCI-H460,10.5 µM
same,inhibition at 10 µM,ACHN [15],70%
same,inhibition at 10 µM,SK-MEL-2 [16],85%
same,inhibition at 10 µM,IGROV-1 [17],75%
same,inhibition at 10 µM,M14 [18],65%
same,IC50,SK-MEL-2 [6],6.02 µM
same,IC50,IGROV-1 [7],5.06 µM
same,IC50,DU-145,9.62 µM
same,IC50,CAKI-1 [8],3.04 µM
same,IC50,ACHN [9],7.62 µM
same,IC50,MDA-MB-231,12.2 µM
same,inhibition,[1],92.3%
same,IC50,HCT-116,8.71 µM
same,inhibition at 10 µM,SK-OV-3 [19],87%
same,IC50,[10],0.08 µM
same,IC50,HL-60(TB) [11],10.9 µM
same,IC50,A498,11.2 µM
same,IC50,Hs-578T,9.36 µM
same,IC50,SK-OV-3 [12],4.52 µM
same,IC50,K562 [13],7.21 µM
same,inhibition,[2],72.5%
O=C(Nc1ccccc1)Nc1ccc(F)c(C(=O)c2c[nH]c3ncccc23)c1F,inhibition,[1],94.5%
same,inhibition,[2],86.5%
O=C(NCCCNc1nccc(-n2ccc3cccnc32)n1)C1CCCCC1,inhibition,[1],49.6%
same,inhibition,[2],41.2%
O=C(NCCCNc1nccc(-n2ccc3cccnc32)n1)c1ccc(C(F)(F)F)cc1,inhibition,[1],15.3%
same,inhibition,[2],9.45%
O=S(=O)(NCCCNc1nccc(-n2ccc3cccnc32)n1)c1cccc(Br)c1,inhibition,[1],96.7%
same,IC50,[10],0.5 µM
same,inhibition,[2],89.4%
O=C(NCCNc1nccc(-n2ccc3cccnc32)n1)c1ccc(F)cc1,inhibition,[1],70%
same,inhibition,[2],56.8%
O=S(=O)(NCCCNc1nccc(-n2ccc3cccnc32)n1)c1ccccc1,inhibition,[1],95.5%
same,IC50,[10],0.75 µM
same,inhibition,[2],81.4%
O=S(=O)(NCCNc1nccc(-n2ccc3cccnc32)n1)c1ccc(Cl)cc1,inhibition,[1],63.7%
same,inhibition,[2],49.2%
O=C(NCCCNc1nccc(-n2ccc3cccnc32)n1)c1ccc(F)cc1,inhibition,[1],67.5%
same,inhibition,[2],58.7%
O=S(=O)(NCCNc1nccc(-n2ccc3cccnc32)n1)c1ccc(F)cc1,inhibition,[1],89.5%
same,inhibition,[2],55.9%
O=C(NCCNc1nccc(-n2ccc3cccnc32)n1)c1c(F)cccc1F,inhibition,[1],-1.9%
same,inhibition,[2],0.1%
COc1ccc(S(=O)(=O)NCCCNc2nccc(-n3ccc4cccnc43)n2)cc1,inhibition,[1],94.5%
same,IC50,[10],0.79 µM
same,inhibition,[2],82.1%
O=C(NCCNc1nccc(-n2ccc3cccnc32)n1)c1ccc(Cl)cc1,inhibition,[1],0.16%
same,inhibition,[2],-1.1%
O=C(NCCNc1nccc(-n2ccc3cccnc32)n1)c1ccc(C(F)(F)F)cc1,inhibition,[1],32.9%
same,inhibition,[2],12.1%
Cc1ccc(NC(=O)Nc2ccc(F)c(C(=O)c3c[nH]c4ncccc34)c2F)cc1,inhibition,[1],98.4%
same,IC50,[10],0.085 µM
same,inhibition,[2],77.6%
O=C(NCCNc1nccc(-n2ccc3cccnc32)n1)c1ccccc1,inhibition,[1],86.3%
same,inhibition,[2],86.3%
O=S(=O)(NCCCNc1nccc(-n2ccc3cccnc32)n1)c1ccc(Cl)cc1,inhibition,[1],96.8%
same,inhibition,[2],66.5%
Cc1ccc(S(=O)(=O)NCCCNc2nccc(-n3ccc4cccnc43)n2)cc1,inhibition,[1],93%
same,IC50,[10],1 µM
same,inhibition,[2],83.3%
O=C(Nc1cccc(F)c1)Nc1ccc(F)c(C(=O)c2c[nH]c3ncccc23)c1F,inhibition,[1],49%
same,inhibition,[2],51.2%
COc1ccc(S(=O)(=O)NCCNc2nccc(-n3ccc4cccnc43)n2)cc1,inhibition,[1],56.7%
same,inhibition,[2],39.2%
O=S(=O)(NCCNc1nccc(-n2ccc3cccnc32)n1)c1ccc(Br)cc1,inhibition,[1],65.9%
same,inhibition,[2],44.6%
O=S(=O)(NCCNc1nccc(-n2ccc3cccnc32)n1)c1cccc(C(F)(F)F)c1,inhibition,[1],18.1%
same,inhibition,[2],10.2%
CCCS(=O)(=O)Nc1ccc(F)c(-n2cc(-c3cncnc3)c3nc(N(C)C4CCN(CC)CC4)ccc32)c1F [XP-102],IC50,[20],0.0004 µM
O=S(=O)(NCCCNc1nccc(-n2ccc3cccnc32)n1)c1ccc(Br)cc1,inhibition,[1],97.7%
same,IC50,[10],0.35 µM
same,inhibition,[2],75.2%
